Experimental data reported in ChEMBL document CHEMBL1128396, “Synthesis and biological evaluation of a series of new parenteral optically active 3-[[(N-alkylpyridinium-4'-yl)thio]methyl]-2-oxaisocephems” (1995).
Values after ≈ are worked out from the molar mass of the structure shown. One block for each molecule: values may come before it.

Tests used:
Assay type in all cases: functional
[1] = tested on: Enterococcus faecalis; assay: Antibacterial activity was determined against Enterococcus faecalis ATCC 21212 (Gram-positive)
Outline: (§1)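 2-fold agar dilution on Müller-Hinton agar. Overnight broth cultures were diluted to about 10^6 CFU/mL, and 10^4 CFU/spot was applied to plates with graded drug concentrations. Plates were incubated 18 h at 37 °C.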

[2] = tested on: Mus musculus; assay: Antibacterial activity was determined against Staphylococcus aureus Smith at a challenge dose of 1.32*10e7 (cells/mouse) (sc) administered
Outline: (§2)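 Cultures were grown overnight at 37 °C in tryptic soy broth (S. aureus, MRSA, E. faecalis) or Müller-Hinton broth (E. coli, S. pneumoniae). Graded doses were given subcutaneously 1 h post-infection. ED50 was calculated by probit from day-7 survival, with 95% confidence limits.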

[3] = tested on: Pseudomonas aeruginosa; assay: Antibacterial activity was determined against Pseudomonas aeruginosa ATCC 10145 (Gram-negative); outline: as §1
[4] = tested on: Staphylococcus aureus; assay: Antibacterial activity was determined against Methicillin-resistant Staphylococcus aureus (MRSA) 5038 (Gram-positive)
[5] = tested on: Staphylococcus epidermidis; assay: Antibacterial activity was determined against Staphylococcus epidermidis ATCC 12228 (Gram-positive); outline: as §1
[6] = tested on: Escherichia coli; assay: Antibacterial activity was determined against Escherichia coli NIHJ JC-2 (Gram-negative); outline: as §1
[7] = tested on: Mus musculus; assay: Antibacterial activity was determined against MRSA 5129 at a challenge dose of 1.38*10e8 (cells/mouse) administered subcutaneously; settings: sc
Outline: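 Male ICR mice (~20 g, 10 per dose group) were challenged intraperitoneally with 0.5 mL of about 10-100 times the LD50. Inoculum was an overnight 37 °C tryptic soy broth culture suspended in fresh broth with 5% gastric mucin. Various subcutaneous doses were given 1 h post-infection. Survivors were counted on day 7, and ED50 with 95% confidence limits was derived by probit.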

[8] = tested on: Mus musculus; assay: Antibacterial activity was determined against MRSA 5038 at a challenge dose of 1.00*10e7 (cells/mouse) administered subcutaneously; settings: sc; outline: as §2
[9] = tested on: Staphylococcus aureus; assay: Antibacterial activity was determined against Staphylococcus aureus FDA 209P (Gram-positive); outline: as §1
[10] = tested on: Serratia marcescens; assay: Antibacterial activity was determined against Serratia marcescens ATCC 12648 (Gram-negative); outline: as §1
[11] = tested on: Mus musculus; assay: Antibacterial activity was determined against Escherichia coli 29 at a challenge dose of 1.35*10e6 (cells/mouse) administered subcutaneously; settings: sc; outline: as §2
[12] = tested on: Klebsiella pneumoniae; assay: Antibacterial activity was determined against Klebsiella pneumoniae NCTC 9632 (Gram-negative); outline: as §1
[13] = tested on: Staphylococcus aureus; assay: […] was determined against MRSA 5129
[14] = tested on: Enterococcus faecalis; assay: In vitro antibacterial activity against clinical isolates Enterococcus faecalis was determined; outline: as §1
[15] = tested on: Mus musculus; assay: Antibacterial activity was determined against Staphylococcus aureus Smith at a challenge dose of 1.32*10e7 (cells/mouse) administered subcutaneously; settings: sc; outline: as §2
[16] = tested on: Mus musculus; assay: Antibacterial activity was determined against Enterococcus faecalis C 0063 at a challenge dose of 7.00*10e7 (cells/mouse) administered subcutaneously; settings: sc; outline: as §2
[17] = tested on: Staphylococcus aureus; assay: In vitro antibacterial activity against clinical isolates methicillin-resistant Staphylococcus aureus was determined
Outline: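 2-fold agar dilution on Müller-Hinton agar. Overnight broth cultures were diluted to about 10^6 CFU/mL, and 10^4 CFU/spot was applied to plates with graded drug concentrations.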

[18] = tested on: Staphylococcus aureus; assay: […] was determined against MRSA 5120
[19] = tested on: Streptococcus pneumoniae; assay: In vitro antibacterial activity against clinical isolates Ampicillin-insensitive Streptococcus pneumoniae was determined; outline: as §1
[20] = tested on: Mus musculus; assay: Antibacterial activity was determined against Streptococcus pneumoniae C 0096 at a challenge dose of 1.60*10e2 (cells/mouse) administered subcutaneously; settings: sc; outline: as §2
[21] = tested on: Mus musculus; assay: Antibacterial activity was determined against MRSA 5120 at a challenge dose of 7.6*10e7 (cells/mouse) administered subcutaneously; settings: sc; outline: as §2

Compound: C[n+]1ccc(SCC2=C(C(=O)O)N3C(=O)[C@@H](NC(=O)/C(=N\OC4CCCC4)c4csc(N)n4)[C@H]3CO2)cc1.O=S(=O)([O-])O
MIC [1]: 1.56 µg/mL | ED50 [2]: 0.08 mg/kg | MIC [3]: 6.25 µg/mL | MIC [4]: 3.13 µg/mL | MIC [5]: 0.05 µg/mL | MIC [6]: 0.39 µg/mL | ED50 [7]: 3.91 mg/kg | ED50 [8]: 3.4 mg/kg | MIC [9]: 0.05 µg/mL | MIC [10]: 1.56 µg/mL | ED50 [11]: 0.09 mg/kg | MIC [12]: 0.2 µg/mL | MIC [13]: 6.25 µg/mL

Compound: CCC(=O)C[n+]1ccc(SCC2=C(C(=O)O)N3C(=O)[C@@H](NC(=O)/C(=N\OC4CCCC4)c4csc(N)n4)[C@H]3CO2)cc1.O=S(=O)([O-])O
MIC [1]: 1.56 µg/mL | MIC [3]: 6.25 µg/mL | MIC [4]: 6.25 µg/mL | MIC [5]: 0.2 µg/mL | MIC50 [14]: 3.13 µg/mL | MIC80 [14]: 3.13 µg/mL | MIC90 [14]: 6.25 µg/mL | ED50 [15]: 0.22 mg/kg | MIC [6]: 0.39 µg/mL | ED50 [16]: 5.23 mg/kg | MIC50 [17]: 6.25 µg/mL | MIC80 [17]: 6.25 µg/mL | MIC90 [17]: 6.25 µg/mL | MIC [9]: 0.2 µg/mL | MIC [18]: 6.25 µg/mL | MIC50 [19]: 0.025 µg/mL | MIC80 [19]: 0.05 µg/mL | MIC90 [19]: 0.05 µg/mL | MIC [10]: 1.56 µg/mL | ED50 [11]: 0.15 mg/kg | ED50 [20]: 0.56 mg/kg | ED50 [21]: 1 mg/kg | MIC [12]: 0.39 µg/mL

MIC50 [19]: 3.13 µg/mL (≈ 8.96 µM) | MIC80 [19]: 3.13 µg/mL (≈ 8.96 µM) | MIC90 [19]: 3.13 µg/mL (≈ 8.96 µM)
Compound: CC1(C)S[C@@H]2[C@H](NC(=O)[C@H](N)c3ccccc3)C(=O)N2[C@H]1C(=O)O [AMPICILLIN]
ED50 [20]: 8.23 mg/kg

Compound: CN[C@H](CC(C)C)C(=O)N[C@H]1C(=O)N[C@@H](CC(N)=O)C(=O)N[C@H]2C(=O)N[C@H]3C(=O)N[C@H](C(=O)N[C@H](C(=O)O)c4cc(O)cc(O)c4-c4cc3ccc4O)[C@H](O)c3ccc(c(Cl)c3)Oc3cc2cc(c3O[C@@H]2O[C@H](CO)[C@@H](O)[C@H](O)[C@H]2O[C@H]2C[C@](C)(N)[C@H](O)[C@H](C)O2)Oc2ccc(cc2Cl)[C@H]1O [VANCOMYCIN]
MIC [1]: 0.78 µg/mL (≈ 0.538 µM) | MIC [3]: > 100 µg/mL | MIC [4]: 0.78 µg/mL (≈ 0.538 µM) | MIC [5]: 3.13 µg/mL (≈ 2.16 µM) | ED50 [15]: 3.74 mg/kg | MIC [6]: > 100 µg/mL | ED50 [7]: 18.7 mg/kg | ED50 [8]: 2.7 mg/kg | MIC50 [17]: 1.56 µg/mL (≈ 1.08 µM) | MIC80 [17]: 1.56 µg/mL (≈ 1.08 µM) | MIC90 [17]: 1.56 µg/mL (≈ 1.08 µM) | MIC [9]: 0.78 µg/mL (≈ 0.538 µM) | MIC [18]: 0.78 µg/mL (≈ 0.538 µM) | MIC [10]: > 100 µg/mL | ED50 [21]: 11.5 mg/kg | MIC [12]: > 100 µg/mL | MIC [13]: 0.78 µg/mL (≈ 0.538 µM)
